# Screening data deposited in PubChem BioAssay by several laboratories.
# Rows were chosen to be rich in hits. Some 4.2% of all compounds tested hit in one or more screens of this group.
# KCC2 mod: modulates chloride dependent transport by human KCC2; Q9H2X9; KCC2 cells, thallium flux FluoZin-2 fluorescence; B-score of Tl+ flux slope (higher = more flux/activation; lower = inhibition) at 10 µM; actives 2.2% (n = 190,000);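 active = thallium flux slope and its plate-corrected score both differing from the plate sample mean at a set confidence after two filtering rounds, in either direction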;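 also: slope of fluorescence scaled to starting intensity during 10 to 20 s after thallium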
# hERG protect: shields human hERG channel from block by proarrhythmic agents; actives 0.51% (n = 310,000); activation (rescue from dofetilide block), less the hit threshold, % at 10 µM; CHO-hERG, FluxOR thallium flux, dofetilide IC70 present; AID 1511; Q12809;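 active = activation above the mean of controls blocked by dofetilide plus 5 SD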;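 also: thallium influx through hERG after potassium depolarization seen as dye fluorescence rise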
# Target sequence (Q12809 whole entry, looked up): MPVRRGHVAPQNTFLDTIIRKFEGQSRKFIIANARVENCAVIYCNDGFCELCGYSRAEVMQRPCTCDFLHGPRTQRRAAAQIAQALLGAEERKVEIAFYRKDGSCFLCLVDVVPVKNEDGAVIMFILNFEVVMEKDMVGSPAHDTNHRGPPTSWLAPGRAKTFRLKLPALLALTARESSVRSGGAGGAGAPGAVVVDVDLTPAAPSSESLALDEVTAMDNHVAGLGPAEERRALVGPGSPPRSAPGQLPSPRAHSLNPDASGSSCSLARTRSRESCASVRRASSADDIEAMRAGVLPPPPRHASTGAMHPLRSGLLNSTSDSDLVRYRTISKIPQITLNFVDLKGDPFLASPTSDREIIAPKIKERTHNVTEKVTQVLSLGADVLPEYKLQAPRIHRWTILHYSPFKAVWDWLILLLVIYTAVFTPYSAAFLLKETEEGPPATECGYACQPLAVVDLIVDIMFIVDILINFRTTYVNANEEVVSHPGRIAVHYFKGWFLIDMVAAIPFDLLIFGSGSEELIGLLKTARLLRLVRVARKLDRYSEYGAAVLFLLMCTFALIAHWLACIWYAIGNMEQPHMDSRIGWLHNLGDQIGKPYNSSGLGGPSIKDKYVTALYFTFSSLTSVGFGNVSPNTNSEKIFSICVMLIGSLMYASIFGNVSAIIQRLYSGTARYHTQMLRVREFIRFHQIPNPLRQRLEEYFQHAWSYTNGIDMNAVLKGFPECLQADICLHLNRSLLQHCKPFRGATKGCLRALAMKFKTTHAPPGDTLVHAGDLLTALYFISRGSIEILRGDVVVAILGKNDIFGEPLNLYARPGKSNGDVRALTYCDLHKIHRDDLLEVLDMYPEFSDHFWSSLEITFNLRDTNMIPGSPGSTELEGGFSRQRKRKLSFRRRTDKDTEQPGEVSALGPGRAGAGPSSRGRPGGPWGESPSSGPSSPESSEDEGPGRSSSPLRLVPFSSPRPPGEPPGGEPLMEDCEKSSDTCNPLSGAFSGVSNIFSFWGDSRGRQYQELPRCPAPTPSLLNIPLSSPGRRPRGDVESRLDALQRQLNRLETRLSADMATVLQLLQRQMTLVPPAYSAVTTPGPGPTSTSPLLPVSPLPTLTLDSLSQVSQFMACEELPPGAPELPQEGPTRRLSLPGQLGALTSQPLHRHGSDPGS
# KCNQ1 block: blocks the human KCNQ1 potassium channel. P51787. CHO-K1 KCNQ1, FluxOR thallium flux fluorescence; hits give high values. B-score at 10 µM. actives 1.3% (n = 310,000). AID 2642;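 active = compounds whose thallium flux B-score, printed positive for inhibition, exceeds three library SD while starting fluorescence stays within three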;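 also: channel opened by potassium depolarization with thallium stimulus after 20 min compound exposure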
# AI-2 QS modul: modulates the Vibrio harveyi AI-2 quorum sensing system; Vibrio harveyi JMH597 AI-2 luminescence/OD600 ratio, 9 h; hits give low values; strain lacks LuxN and CqsS sensors; 0 = neutral-control median; activity change, % at 7.5 µM; actives 0.4% (n = 300,000); AID 2094; in the data active = activity change below about -75%, passing the limit was not always enough; inconclusive = no clear call, values can overlap the other calls;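 also: luminescence divided by OD600 gain over 9 h not by final OD600 alone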
# Mot1-301 SUMO: blocks SUMOylation pathway, rescuing yeast Mot1-301 growth; S. cerevisiae Mot1-301 growth rescue, ATP luminescence, 38.5C; percent above DMSO median, 100 means doubled; growth rescue, % at 18.8 µM; actives 1% (n = 320,000);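 active = every valid replicate shows activation above 250% relative to neutral control wells; inactive = the rest, any valid replicate at or below 250%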
# KCNQ1 pot: human KCNQ1 channel potentiation or activation; AID 2648; B-score at 10 µM; CHO-K1 KCNQ1, thallium flux FluxOR fluorescence; hits give high values; actives 0.35% (n = 310,000);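 active = fluorescence ratio B-score, a plate-corrected score, at least three library SD, with initial intensity B-score within 5 SD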
#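 Doses: Single concentration per compound, DMSO matched to controls | Test system: KCNQ1-transfected CHO-K1 cells | Timing: 90 min dye loading and 20 min compound exposure, both at room temperature | Measured by: Kinetic FluxOR thallium fluorescence, 10-s 1-Hz baseline, 110-s post-stimulus read | Medium: Assay buffer with matched DMSO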
# KCC2 sec1: confirmation of human KCC2 transport modulators. shares compounds with KCC2 mod. HEK293-KCC2, thallium flux, FluoZin2 fluorescence; hits give high values. normalised thallium flux (F/F0 slope) at 10 µM. actives 15% (n = 3,700). AID 1713;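 active = thallium flux slope above the same plate's solvent-only control mean plus 3 SD; inconclusive = the two replicate wells disagree; inactive = no significant difference from solvent-only control wells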
# KCC2 bumet counter: bumetanide-insensitive thallium flux in KCC2 cells with ouabain, counter-screen; shares compounds with KCC2 mod; HEK293-KCC2 + bumetanide/ouabain, thallium flux FluoZin2; hits give high values; normalized thallium flux at 10 µM; actives 49% (n = 3,700);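 active = thallium entry rate above the same plate's blocked-transporter control wells by more than 3 SD; inconclusive = the two repeat wells disagree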;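 also: raw slope of fluorescence over initial fluorescence between 10 and 20 s after thallium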
# KCC2 sec2: confirmation of human KCC2 transport modulators. actives 23% (n = 3,700). normalized thallium flux at 10 µM. HEK293-KCC2, thallium flux FluoZin2 fluorescence; actives lie on both sides; F/F0 rise rate, 10–20 s post-thallium. AID 1715. shares compounds with KCC2 mod;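 active = thallium flux slope more than 3 SD above or below the plate's solvent-only control mean, mostly below; inconclusive = the two repeat wells disagreed; inactive = no significant shift from solvent-only controls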
# HEK293 Tl flux: parental HEK flux effect, counter-screen; shares compounds with KCC2 mod; HEK293 parental cells, thallium flux FluoZin2, ouabain; baseline-ratio fluorescence slope, 10–20 s after thallium; thallium flux rate (normalised fluorescence) at 10 µM; actives 46% (n = 3,700); AID 1716;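 active = thallium flux rate significantly above the same plate's solvent-only control wells, beyond their mean plus 3 SD; inconclusive = the two replicate wells gave conflicting results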
# KCC2 ouabain: confirmation of human KCC2 modulators with ouabain; shares compounds with KCC2 mod; HEK293-KCC2, thallium flux FluoZin2 fluorescence; bidirectional: low = inhibitor, high = activator; raw Tl+ flux slope (below DMSO = inhibition, above = activation) at 10 µM; actives 48% (n = 3,700); AID 1717;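 active = thallium flux slope beyond 3 SD from same-plate DMSO control mean in most replicates, usually higher, sometimes lower; inconclusive = repeat tests gave conflicting results; inactive = no significant difference from controls in most replicates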;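 also: slope of initial-normalized fluorescence between seconds 10 and 20 after thallium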
# HEK293 Tl flux2: acts in parental HEK cells, second KCC2 counter-screen; shares compounds with KCC2 mod; HEK293 parental, thallium flux FluoZin-2 fluorescence slope; thallium flux slope at 10 µM; actives 33% (n = 3,700);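 active = thallium flux slope above the same plate's solvent-control mean plus 3 SD in both duplicate wells; inconclusive = duplicate wells that disagreed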;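 also: run without ouabain in cells lacking the KCC2 cotransporter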
# A number is an active result; - = inactive; ? = inconclusive; . = not tested or not shown.
SMILES,KCC2 mod,hERG protect,KCNQ1 block,AI-2 QS modul,Mot1-301 SUMO,KCNQ1 pot,KCC2 sec1,KCC2 bumet counter,KCC2 sec2,HEK293 Tl flux,KCC2 ouabain,HEK293 Tl flux2
CCN1C(=O)[C@H]2[C@@H](c3ccc(-c4ccc(F)cc4)c(OC)c3)N[C@@](Cc3ccccc3)(C(=O)OC)[C@H]2C1=O,.,.,.,.,-,.,.,.,.,.,.,.
COc1ccc(C(=O)NNC(=O)C(=O)NCc2ccccc2)cc1,.,-,-,-,-,-,-,0.019,-,0.017,0.022,0.018
COc1cc(C(=S)N2CCOCC2)cc(OC)c1OC(=O)Cc1ccc(F)cc1,-4.31,-,-,-,-,-,-,-,0.028,-,0.0159,-
COc1ccc(-c2nnc(SCc3nc4ccccc4c(=O)[nH]3)o2)cc1,-,-,-,-,-,-,.,.,.,.,.,.
COc1cc(C2OC(=O)C3C(c4ccc(OC(C)=O)c(OC)c4)OC(=O)C23)ccc1OC(C)=O (configuration not stated),.,-,-,-,-,-,.,.,.,.,.,.
CCCN(CC1CC1)C(=S)NC(=O)c1ccc(S(=O)(=O)N2CCOCC2)cc1,5.6,-,-,-,-,-,-,0.019,-,0.017,0.024,0.018
Cc1cccc(-n2c(=S)[nH]c3sc4c(c3c2=O)CCc2ccccc2-4)c1,21.4,-,-,-,.,8,0.0197,0.0463,-,0.0399,0.0433,0.0175
CCc1ccc(NC(=S)NC(=O)c2c(-c3ccccc3Cl)noc2C)cc1,16,-,-,-,-,-,-,0.027,0.04,0.028,0.032,0.017
CN1CCN(CCC(=O)Nc2ccccc2Cl)CC1,-,-,-,-,-,-,.,.,.,.,.,.
CN(C)c1ccc(C(=O)c2ccc(O)cc2O)cc1,-3.6,-,-,-,-,-,-,-,-,-,?,-
CC1=CN2C(=N)/C(=C/c3ccc(Sc4ccc(Cl)cc4)o3)C(=O)N=C2S1,9.2,-,-,-,-,-,-,0.014,-,0.013,-,-
Fc1ccc(NC(=S)Nc2cc(Cl)ccc2Cl)cc1,3.53,-,-,-,-,-,-,0.0155,?,0.0183,0.0263,0.0146
Cc1cc(C)c2[nH]c(O)c(N=NC(=S)NCC3CCCO3)c2c1 (configuration not stated),-,-,-,-,-,-,.,.,.,.,.,.
CCOC(=O)C1CCCN(Cc2c(F)cccc2Cl)C1 (configuration not stated),-,-,-,-,-,-,.,.,.,.,.,.
CC(=O)c1cccc(NC(=O)NN2CCN(C)CC2)c1,.,-,-,-,-,-,.,.,.,.,.,.
C=CCN1C(=O)/C(=C\c2ccc(Oc3nc(N4CCOCC4)nc(N4CCOCC4)n3)c(OC)c2)SC1=S,-,-,-,-,-,-,.,.,.,.,.,.
Cc1ccc(SCCNC(=O)/C=C/c2cccc([N+](=O)[O-])c2)cc1,-4.5,-,-,-,-,-,-,-,-,-,0.015,-
CCSC1=C(C#N)C(c2cccs2)C(C(=O)OC)=C(C)N1 (configuration not stated),-,-,-,-,-,-,.,.,.,.,.,.
CC(=O)Nc1ccc(Cl)c(C(N)=O)c1,-,-,-,-,-,-,.,.,.,.,.,.
Cc1onc(-c2ccccc2)c1C(=O)NNC(=S)NC(=O)c1ccc(Cl)cc1Cl,16,-,-,-,-,20,?,0.044,0.055,0.039,0.045,0.042
CCn1c(SCc2nc(-c3ccccc3)no2)nnc1-c1cccs1,.,-,-,-,-,-,-,-,-,-,0.016,?
CS(=O)(=O)N(CC(=O)N1CCN(c2ccc(F)cc2)CC1)c1ccc(F)c(Cl)c1,-4.4,-,-,-,-,-,?,-,0.028,-,0.016,-
O=C(N/N=C\c1ccccc1)c1cccc(C(=O)N/N=C\c2ccccc2)n1,.,-,-,-,-,-,.,.,.,.,.,.
COc1ccc(C(=O)NC(C(=O)N2CCN(c3ccccc3O)CC2)C(C)C)cc1 (configuration not stated),.,-,-,-,-,-,.,.,.,.,.,.
COc1cc(/C=N/NC(=S)Nc2cccc(S(=O)(=O)N(C)C)c2)ccc1O,-3.4,-,-,-,.,-,-,-,-,-,0.016,-
SMILES,KCC2 mod,hERG protect,KCNQ1 block,AI-2 QS modul,Mot1-301 SUMO,KCNQ1 pot,KCC2 sec1,KCC2 bumet counter,KCC2 sec2,HEK293 Tl flux,KCC2 ouabain,HEK293 Tl flux2
C/C(=N\Nc1ccc(C(=O)O)cc1)c1ccc(S(=O)(=O)NCc2ccco2)cc1,4.5,-,-,-,-,-,-,-,-,-,-,0.01
Cc1cccc(NC(=O)C(C)Sc2nc3nc(C)cc(C)n3n2)c1 (configuration not stated),.,.,.,.,-,.,.,.,.,.,.,.
O=C(NC(NNc1ccc([N+](=O)[O-])cc1)(C(F)(F)F)C(F)(F)F)c1ccccc1Cl,-,-,-,-,-,-,.,.,.,.,.,.
COc1cc(Cl)c(C)cc1NC(=O)CSC1=NCCS1,.,.,.,.,-,.,.,.,.,.,.,.
Cc1c(NC(=O)C(C)C)cccc1-c1nc2ncccc2o1,.,-,-,-,-,-,.,.,.,.,.,.
CCOC(=O)C1CCCN(C/C(O)=C(\C#N)c2nc(-c3ccc(Cl)cc3)cs2)C1 (configuration not stated),-3.5,-,-,-,-,-,-,-,0.024,-,0.018,-
C=C1C(=O)O[C@@H]2[C@H]1[C@@H](OC(=O)/C(C)=C/C)C/C(C)=C\C(=O)/C=C(\C)[C@@H]2O,-,-,-,-,-,-,.,.,.,.,.,.
COc1ccc(NC(=O)CCC2CCCCC2)cc1S(=O)(=O)N1CCCCC1,-3.9,-,-,-,-,-,-,-,-,-,-,-
COC(=O)/C=C/c1ccc2c(c1)OCO2,-,-,-,-,-,-,.,.,.,.,.,.
C=C1[C@@H](OC(C)=O)CC[C@]2(C)[C@@H]1C[C@@H]1C[C@H](OC(C)=O)C(C)=C([C@@H](OC(C)=O)[C@@H]2OC(C)=O)C1(C)C,-,-,-,-,-,-,.,.,.,.,.,.
Cc1nn(C)cc1/C=N/NC(=S)Nc1ccc(Cl)cc1Cl,-,-,-,-,-,-,.,.,.,.,.,.
